According to ChEMBL document CHEMBL1133666, “Esterase-sensitive nitric oxide donors of the diazeniumdiolate family: in vitro antileukemic activity” (J Med Chem, 2000):

Experiments:
HL-60 [1] = assay: Within 24 hr at initial concentrations of 50 uM, apoptosis induction was evaluated in HL-60 cells; format: functional
How it was run: (§1)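 Cells grown at 150 000 cells/mL in RPMI-1640 with 10% FBS, 37 °C, 5% CO₂, with compound added at culture start and read at 24 h. Cells washed in PBS and lysed in 0.2% NP40/5% BSA in PBS with propidium iodide and RNase A. Flow cytometry scored the low-DNA-content (apoptotic) fraction as percent of cells. Means ± SEM of ≥3 experiments.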

HL-60 [2] = assay: Inhibitory activity towards HL-60 cells at 72 hours; format: functional, cell-based; conditions: Homo sapiens, HL-60, 72 h
How it was run: (§2)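 Leukemia cells seeded at 150 000 cells/mL in RPMI-1640 with 10% FBS, 37 °C, 5% CO₂, 1 mL per well. NO donors added at culture initiation. Cells harvested at 72 h and washed twice in PBS. Viable cells counted by Trypan blue exclusion. IC50 calculated from the concentration–growth curve. Means ± SEM of at least three separate experiments.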

U-937 [3] = assay: Within 24 hr at initial concentrations of 50 uM, apoptosis induction was evaluated in U937 cells; format: functional; how it was run: as §1
U-937 [4] = assay: Inhibitory activity towards U937 cells at 72 hours; format: functional, cell-based; conditions: Homo sapiens, U-937, 72 h; how it was run: as §2
HL-60 [5] = assay: Inhibitory activity towards HL-60 cells at concentration of 100 uM; format: functional; conditions: Homo sapiens; how it was run: as §2
U-937 [6] = assay: Inhibitory activity towards U937 cells at concentration of 100 uM; format: functional; conditions: Homo sapiens; how it was run: as §2

Row | SMILES | Apoptosis induction (HL-60 [1]) [%] | IC50 (HL-60 [2]) [µM] | Apoptosis induction (U-937 [3]) [%] | IC50 (U-937 [4]) [µM] | inhibition at 100 µM (HL-60 [5]) [%] | inhibition at 100 µM (U-937 [6]) [%]
1 | CCN(CC)/[N+]([O-])=N/OCOC(C)=O | 50 | 8.3 | 35 | 53 |  | 
2 | CC(=O)OCO/N=[N+](\[O-])N1CCCC1 | 57 | 6.4 | 40 | 53 |  | 
3 | [O-]/[N+](=N\O)N1CCCC1 |  | > 600 |  |  |  | 
4 | CCN(CC)/[N+]([O-])=N/O |  | > 600 |  |  |  | 
5 | CCN(CC)/[N+]([O-])=N/OCCSC(C)=O |  |  |  |  | 90 | 48
